Measurements as given in ChEMBL document CHEMBL3792386, “Design, Synthesis, and Biological Evaluation of Novel Selenium (Se-NSAID) Molecules as Anticancer Agents” (J Med Chem, 2016).
pIC50: −log10 of the molar value. The source made the active and inactive calls. No cut-off for these calls is given here.

Columns and labels:
[1] = tested on: UACC-903; assay: Antiproliferative activity against human UACC-903 cells assessed as reduction in cell viability after 48 hrs by MTT assay; assay type: functional, cell-based; settings: UACC-903, 48 h
How it was run: (§1)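 3000 cells/well incubated in triplicate with serial concentrations of compound for 24, 48 or 72 h at 37 °C. MTT (5.0 mg/mL solution) added 3 h before the end. Formazan dissolved in DMSO, absorbance read at 570 and 630 nm. Viability normalised to vehicle control. IC50 from non-linear regression (variable slope), mean ± SD of triplicates.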

[2] = Antiproliferative activity against human PANC1 cells assessed as reduction in cell viability after 72 hrs by MTT assay; assay type: functional, cell-based; settings: PANC-1, 72 h; how it was run: as §1
[3] = tested on: UACC-903; assay: Antiproliferative activity against human UACC-903 cells assessed as reduction in cell viability after 72 hrs by MTT assay; assay type: functional, cell-based; settings: UACC-903, 72 h; how it was run: as §1
[4] = tested on: MDA-MB-231; assay: Antiproliferative activity against human MDA-MB-231 cells assessed as reduction in cell viability after 72 hrs by MTT assay; assay type: functional, cell-based; settings: MDA-MB-231, 72 h; how it was run: as §1
[5] = tested on: HT-29; assay: Antiproliferative activity against human HT-29 cells assessed as reduction in cell viability after 24 hrs by MTT assay; assay type: functional, cell-based; settings: HT-29, 24 h; how it was run: as §1
[6] = tested on: HT-29; assay: Antiproliferative activity against human HT-29 cells assessed as reduction in cell viability after 72 hrs by MTT assay; assay type: functional, cell-based; settings: HT-29, 72 h; how it was run: as §1
[7] = Antiproliferative activity against human PANC1 cells assessed as reduction in cell viability after 48 hrs by MTT assay; assay type: functional, cell-based; settings: PANC-1, 48 h; how it was run: as §1
[8] = tested on: MDA-MB-231; assay: Antiproliferative activity against human MDA-MB-231 cells assessed as reduction in cell viability after 48 hrs by MTT assay; assay type: functional, cell-based; settings: MDA-MB-231, 48 h; how it was run: as §1
[9] = tested on: HT-29; assay: Antiproliferative activity against human HT-29 cells assessed as reduction in cell viability after 48 hrs by MTT assay; assay type: functional, cell-based; settings: HT-29, 48 h; how it was run: as §1
[10] = tested on: MDA-MB-231; assay: Antiproliferative activity against human MDA-MB-231 cells assessed as reduction in cell viability after 24 hrs by MTT assay; assay type: functional, cell-based; settings: MDA-MB-231, 24 h; how it was run: as §1
[11] = tested on: UACC-903; assay: Antiproliferative activity against human UACC-903 cells assessed as reduction in cell viability after 24 hrs by MTT assay; assay type: functional, cell-based; settings: UACC-903, 24 h; how it was run: as §1
[12] = Antiproliferative activity against human PANC1 cells assessed as reduction in cell viability after 24 hrs by MTT assay; assay type: functional, cell-based; settings: PANC-1, 24 h; how it was run: as §1
[13] = tested on: HCT-116; assay: Cytotoxicity against human HCT116 cells assessed as reduction in cell viability after 48 hrs MTT assay; assay type: functional, cell-based
How it was run: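 Cells (HCT116, nHDF in serum-free fibroblast medium with growth kit, or MEFs) exposed to increasing compound concentrations for 48 h at 37 °C. Viability read by MTT: 3000 cells/well, triplicate, MTT 3 h before end, formazan in DMSO, absorbance 570/630 nm. Mean ± SD.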

[14] = tested on: HCT-116; assay: Induction of cell death in human HCT116 cells at 1 mM after 24 hrs by ethidium bromide staining-based fluorescence microscopy; assay type: functional
How it was run: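 HCT116 cells were exposed for 24 h with a DMSO vehicle comparison, then trypsinized and stained with calcein-AM (live, esterase activity) and ethidium homodimer-1 (dead, lost membrane integrity). Fluorescence microscopy was done at 20X, and the percentage of dead cells was calculated as mean ±SD.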

Row | Structure (SMILES) | pIC50 [1] | pIC50 [2] | pIC50 [3] | pIC50 [4] | pIC50 [5] | pIC50 [6] | pIC50 [7] | pIC50 [8] | pIC50 [9] | pIC50 [10] | pIC50 [11] | pIC50 [12] | Activity [13] | Activity [14]
1 | CC(=O)Oc1ccccc1C(=O)NCCSC#N | < 4.30 | 5.06 | < 4.30 | < 4.30 | < 4.30 | < 4.30 | 4.75 | < 4.30 | < 4.30 | < 4.30 | < 4.30 | < 4.30 | – | –
2 | O=c1[nH]cc(F)c(=O)[nH]1 | – | – | – | – | – | – | – | – | – | – | – | – | Active | –
3 | CC(=O)Oc1ccccc1C(=O)[Se]CC[Se]C#N | 4.80 | 5.02 | 4.90 | 4.73 | < 4.30 | 4.75 | 4.72 | 4.47 | 4.56 | < 4.30 | < 4.30 | < 4.30 | – | –
4 | COc1ccc2cc([C@H](C)C(=O)NCC[Se]C#N)ccc2c1 | < 4.30 | < 4.30 | < 4.30 | < 4.30 | < 4.30 | < 4.30 | < 4.30 | < 4.30 | < 4.30 | < 4.30 | < 4.30 | < 4.30 | – | –
5 | CC(=O)Oc1ccccc1C(=O)[Se]CCBr | 4.71 | < 4.30 | 4.99 | 5.06 | 4.55 | 4.71 | < 4.30 | 4.73 | 4.56 | 4.63 | 4.64 | 4.41 | – | –
6 | COc1ccc2cc([C@H](C)C(=O)O)ccc2c1 [NAPROXEN] | < 4.30 | < 4.30 | < 4.30 | < 4.30 | < 4.30 | < 4.30 | < 4.30 | < 4.30 | < 4.30 | < 4.30 | < 4.30 | < 4.30 | – | –
7 | CC(=O)Oc1ccccc1C(=O)[Se]CC[Se]C(=O)c1ccccc1OC(C)=O | 5.44 | 5.47 | 5.52 | 5.12 | 4.73 | 5.26 | 4.87 | 4.96 | 5.46 | 4.73 | 4.76 | 4.48 | – | –
8 | C[Se]CC(NC(=O)c1ccccc1OC(C)=O)C(=O)O (stereo not given) | < 4.30 | 4.56 | < 4.30 | < 4.30 | < 4.30 | < 4.30 | 4.58 | < 4.30 | < 4.30 | < 4.30 | < 4.30 | < 4.30 | – | –
9 | CC(=O)Oc1ccccc1C(=O)O [ASPIRIN] | < 4.30 | < 4.30 | < 4.30 | < 4.30 | < 4.30 | < 4.30 | < 4.30 | < 4.30 | < 4.30 | < 4.30 | < 4.30 | < 4.30 | Active | inactive
10 | CC(=O)Oc1ccccc1C(=O)OCC[Se]C#N | 4.84 | 4.82 | 4.75 | 4.46 | 4.99 | 4.69 | 4.44 | 4.62 | 4.51 | < 4.30 | 4.47 | 4.41 | – | –
11 | CC(C)Cc1ccc(C(C)C(=O)NCC[Se]C#N)cc1 (stereo not given) | < 4.30 | < 4.30 | < 4.30 | < 4.30 | < 4.30 | < 4.30 | < 4.30 | < 4.30 | < 4.30 | < 4.30 | < 4.30 | < 4.30 | – | –
12 | CC(C)Cc1ccc(C(C)C(=O)O)cc1 (stereo not given) [IBUPROFEN] | < 4.30 | < 4.30 | < 4.30 | < 4.30 | < 4.30 | < 4.30 | < 4.30 | < 4.30 | < 4.30 | < 4.30 | < 4.30 | < 4.30 | – | –
